Screening data deposited in PubChem BioAssay by several laboratories.
eIF4H inh = inhibitors of RNA binding by human eIF4H | inhibition, % at 35 µM | eIF4H fluorescence polarization binding assay | Q15056 | actives 0.94% (n = 290,000);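 further: calls also rest on retests at 20 µM and on dose response follow-up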
PABP FP inh = PABP-poly(A) binding inhibition; P11940; PABP-poly(A) RNA binding, fluorescence polarization; inhibition, % at 35 µM; actives 1% (n = 290,000); AID 2014;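 further: calls also rest on retests at 20 µM and on dose response follow-up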
Target sequence (P11940 whole entry, looked up): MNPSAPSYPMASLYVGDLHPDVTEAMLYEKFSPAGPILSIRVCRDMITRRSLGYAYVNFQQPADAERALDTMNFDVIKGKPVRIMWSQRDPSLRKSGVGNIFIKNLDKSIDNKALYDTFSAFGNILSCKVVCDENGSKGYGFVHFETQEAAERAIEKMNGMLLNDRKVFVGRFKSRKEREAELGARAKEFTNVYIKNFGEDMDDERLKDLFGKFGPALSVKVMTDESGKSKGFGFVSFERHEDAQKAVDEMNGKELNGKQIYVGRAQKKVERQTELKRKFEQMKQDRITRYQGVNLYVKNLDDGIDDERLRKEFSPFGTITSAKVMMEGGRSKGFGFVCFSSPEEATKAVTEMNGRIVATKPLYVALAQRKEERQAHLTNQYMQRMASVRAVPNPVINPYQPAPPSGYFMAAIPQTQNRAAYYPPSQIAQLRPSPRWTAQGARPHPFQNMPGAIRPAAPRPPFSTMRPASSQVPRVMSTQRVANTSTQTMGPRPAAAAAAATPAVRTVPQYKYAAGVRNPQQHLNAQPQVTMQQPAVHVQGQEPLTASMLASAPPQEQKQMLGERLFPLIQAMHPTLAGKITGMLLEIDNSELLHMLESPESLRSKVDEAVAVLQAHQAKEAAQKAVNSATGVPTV
PABP1 MLLE inh = inhibitors of microRNA-mediated deadenylation, human PABP1 MLLE binding | actives 0.36% (n = 360,000) | GST-MLLE / FITC-PAM2 fluorescence polarization | inhibition, % at 20 µM | AID 588489 | P11940; in the data active means inhibition above about 35%, passing the limit was not always enough;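 further: plate controls were DMSO wells with GST-MLLE for no effect and wells lacking GST-MLLE protein for full effect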
NS3 helicase inh = HCV NS3 helicase inhibition; NS3 helicase DNA unwinding, Cy5 molecular beacon fluorescence; actives 0.56% (n = 290,000); inhibition, % at 10.9 µM;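 active means inhibition above the mean of all tested compounds plus 3 SD, set per campaign, cut at about 35% in these data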;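 further: 0% = DMSO wells and 100% = thioflavine S control wells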
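Test system: hepatitis C virus NS3 helicase domain fragment enzyme. Also added: annealed dual-labelled DNA beacon duplex, ATP-started. Timing: 60 min unwinding reaction at 25 °C after ATP addition. Technique: Cy5 fluorescence. Measure: % inhibition of unwinding.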
HCV core dimer = blocks dimerization of HCV core protein | actives 0.33% (n = 300,000) | inhibition, % at 5 µM | TR-FRET GST/Flag-core106 dimerization, 1536-well;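 active means inhibition above the mean of all tested compounds plus 3 SD, set per screening campaign, cut at about 45% in these data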
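Assay system: GST-tagged and Flag-tagged HCV core protein residues 1-106 / Times: compound-protein-antibody incubation 4 h at 22.5 °C / Signal: time-resolved FRET, ex 340 nm, em 617 and 671 nm / Evaluation: % inhibition based on acceptor/donor emission ratio / Benchmarks: wells lacking GST-core106 and wells with excess unlabelled core106 / Repeats: singlicate, one well per compound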
DNA FID counter-1 = displaces DNA intercalator in HCV helicase counter-screen; DNA fluorescent intercalator displacement, fluorescence; actives 0.17% (n = 290,000); inhibition, % at 7.9 µM; AID 1845; in the data active means inhibition above about 37%;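 further: 0% = vehicle and 100% = reference compound; higher means more ethidium bromide displaced from hairpin DNA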
NS3 helicase cf = HCV NS3 helicase inhibition, confirmation assay; actives 31% (n = 1,600); inhibition, % at 10.9 µM; NS3 helicase DNA unwinding, Cy5 molecular beacon fluorescence; shares compounds with NS3 helicase inh;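 active means inhibition above the mean of all tested compounds plus 3 SD, cutoff set per campaign, cut at about 36% in these data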
DNA FID counter-2 = displaces DNA intercalator in HCV helicase counter-screen; actives 4% (n = 1,600); inhibition, % at 7.9 µM; DNA fluorescent intercalator displacement, fluorescence; shares compounds with NS3 helicase inh; AID 1945; in the data active means inhibition above about 37%;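 further: 0% = vehicle and 100% = reference compound; higher means more displacement of ethidium bromide from the DNA hairpin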
FID counter DR = DNA intercalator displacement in dose response; 120 tested, under 10 active; fluorescent intercalator displacement from DNA, fluorescence; shares compounds with NS3 helicase inh; IC50, µM
Active calls of the source: *; ? = inconclusive; . = no result shown. In the library only some 2% were active in any assay of this set; here they are far more common. Unless noted, how the calls were made is not given here.

SMILES	eIF4H inh	PABP FP inh	PABP1 MLLE inh	NS3 helicase inh	HCV core dimer	DNA FID counter-1	NS3 helicase cf	DNA FID counter-2	others
O=C(NCc1ccco1)C(=O)NCC1OCCN1S(=O)(=O)c1cc(F)ccc1F (stereo unspecified)	21	4	-5	49*	2	-9	-7	11
CCN(CC)S(=O)(=O)c1cccc(C(=O)N/N=C/c2ccc(O)c(O)c2O)c1	72	2	22	45*	3	-14	76*	16	FID counter DR=>79
O=C(COc1ccccc1)N/N=C/c1ccc([N+](=O)[O-])o1	51*	69*	6	41*	0	-13	-7	15
Cc1nc(-c2ccccc2)cc(-c2ccccc2)n1	.	.	9	.	0	.	.	.
O=C(O)COc1ccccc1C(Nc1cccnc1)c1cc(Cl)c2cccnc2c1O (stereo unspecified)	100	23	32	37*	.	-9	69*	81*
N=C1/C(=C/c2ccc(OCc3ccccc3F)cc2)C(=O)N=C2SC(CC(=O)N3CCOCC3)=NN12	10	11	1	46*	4	-33	42*	-6
Cc1cc(-c2csc(NC(=O)c3ccc(C#N)cc3)n2)c(C)n1Cc1ccco1	103	8	-50	58*	49*	-18	1	12
CC(C)CCN(C(=O)Nc1ccccc1)C(C)c1cccs1 (stereo unspecified)	5	11	-8	-5	-1	-9	.	.
N#C/C(=C/c1ccc(-c2cc(C(=O)O)cc(C(=O)O)c2)o1)c1nc2ccccc2s1	?	-8	.	36*	-4	-15	82*	-15
Cc1ccc(C)c(N2CCN(C(=O)c3ccc4nc(-c5ccco5)c(-c5ccco5)nc4c3)CC2)c1	86*	25	26	37*	37	-37	76*	-20	FID counter DR=>79
COc1cccc(OCCOc2ccc(/C=C3/SC(=S)NC3=O)cc2)c1	15	-5	3	48*	40	-3	54*	13
Cc1ccc(C(=O)N/C(=C\c2ccc(-c3cccc([N+](=O)[O-])c3)o2)C(=O)NCCCN(C)C)cc1	9	0	-8	-57	-19	31	.	.
O=c1c(O)cccc2cc(O)c(O)c(O)c12	102*	94*	38*	53*	-16	-5	108*	13
CCOC(=O)/C(C(C)=O)=C1\OC(=O)c2ccccc21	-8	15	1	44*	-3	-8	-7	7
CC(C)c1ccc(NC(=O)C2(C)Cc3c(-c4cccc(C(F)(F)F)c4)ccnc3O2)cc1 (stereo unspecified)	.	.	8	.	.	.	.	.
CC(C)N=c1scc(-c2cccs2)n1/N=C/c1ccc(O)c(O)c1O	84	-9	-6	43*	24	-13	-10	17
CCCCOc1ccccc1C(=O)NNC(=S)NC(=O)c1ccccc1[N+](=O)[O-]	6	-1	31	40*	0	-17	51*	-3	FID counter DR=>79
C=CCSc1nc2c(N)ncnc2n1C1OC(CO)C(O)C1O (stereo unspecified)	.	.	-5	.	.	.	.	.
CN1CCN(c2ccc(CNC(=O)C3Cc4c(-c5ccc(Cl)cc5)ccnc4O3)cc2)CC1 (stereo unspecified)	.	.	1	.	.	.	.	.
Cc1ccc(CN2CCc3[nH]c(=S)[nH]c(=O)c3C2)cc1	-7	2	28	2	4	-19	.	.
COc1ccc(-c2nc(=S)c3c([nH]2)Oc2ccc(C)cc2C3)cc1O	7	4	8	53*	-5	-26	12	-16
CCC(=O)Nc1ccc2c(c1)Cc1cc([N+](=O)[O-])ccc1-2	.	.	-28	.	.	.	.	.
COc1cc(C(=S)N2CCCCC2)ccc1OCC(=O)Nc1ccccc1Cl	-7	5	19	-5	11	-1	.	.
COCCNc1oc(Cc2cccc3ccccc23)nc1C#N	6	1	-26	0	8	-20	.	.
CCCOc1ccc(/C=c2\sc3nc(-c4ccco4)nn3c2=O)cc1OCC	52	4	24	42*	10	-19	-12	-2
SMILES	eIF4H inh	PABP FP inh	PABP1 MLLE inh	NS3 helicase inh	HCV core dimer	DNA FID counter-1	NS3 helicase cf	DNA FID counter-2	others
Cc1cc(C)c(C(=O)CSc2nnc(-c3ccccc3Br)o2)cc1C	-3	-6	-60	39*	.	-8	0	3
O=C(Nc1cccc2nsnc12)c1ccc(-c2cccc(Cl)c2)o1	34	18	-19	40*	21	-23	-8	3
COc1ccc(N(CC(=O)NCCC2=CCCCC2)S(=O)(=O)c2c(C)[nH]c(=O)[nH]c2=O)cc1	-5	-10	12	37*	5	-50	-20	-32
CCOC(=O)C1CCN(c2ccc(C(N)=O)cc2[N+](=O)[O-])CC1	-3	2	-2	-2	-1	-1	.	.
Cc1c(Cl)c(C(F)F)nn1CC(=O)NC1C(=O)N2C(C(=O)O)=C(CSc3nnnn3C)CSC12 (stereo unspecified)	-1	4	14	38*	.	-26	32	-2
O=C(CSc1ccccn1)N/N=C/c1cc([N+](=O)[O-])ccc1O	12	-1	-3	8	-9	-3	.	.
CCCCCC(=O)N1C[C@@H](n2cc(-c3ccc(F)cc3)nn2)[C@H](O)C[C@@H]1c1ccc(Cl)cc1	.	.	0	.	.	.	.	.
Cc1ccnc(NS(=O)(=O)c2ccc(NC(=O)CCc3ccccc3)cc2)n1	-6	3	-5	16	-12	-12	.	.
CC1=C(C(=O)N(C(C)C)C(C)C)CC(CC(=O)NCCN2CCOCC2)C(=O)N1CCC1=CCCCC1 (stereo unspecified)	.	.	2	.	.	.	.	.
O=C(COC(=O)c1ccccc1Br)NCCC1=CCCCC1	-5	8	2	-5	1	-23	.	.
Cc1ccc(C(=O)OC(C)C(=O)NC2CCCCC2C)cc1S(=O)(=O)N1CCCCC1 (stereo unspecified)	-14	-1	-18	-1	10	-35	.	.
CSc1nc(N)nc(SCC(=O)c2ccc(C)cc2)c1C#N	-11	2	-31	4	48*	2	.	.
